In ChEMBL document CHEMBL5696442, “Discovery of type II inhibitors of TGFβ-activated kinase 1 (TAK1) and mitogen-activated protein kinase kinase kinase kinase 2 (MAP4K2)” (J Med Chem, 2015):
Activity calls are given as the source filed them. The rule behind the calls is not given here.

What was measured:
[1] = biological target: Calcium/calmodulin-dependent protein kinase type 1 (Homo sapiens) (UniProt Q14012); assay: Inhibition of CAMK1 alpha Lys1 labeling site in human Huh-7 cell lysate at 1 uM by KiNativ Profiling analysis relative to control; type: subcellular
[2] = biological target: p38 delta/gamma (Homo sapiens) (UniProt O15264+P53778); assay: Inhibition of p38delta/gamma Lys2 labeling site in human A-375 cells at 5 uM by KiNativ Profiling analysis relative to control; type: cell-based
[3] = biological target: Proto-oncogene tyrosine-protein kinase Src (Homo sapiens, UniProt P12931); assay: Inhibition of SRC Lys1 labeling site in human A-375 cells at 5 uM by KiNativ Profiling analysis relative to control; type: cell-based
[4] = tested on: GEN2.2; assay: Inhibition of CL097 induced p38 phosphorylation level in human GEN2.2 cells at 1 uM preincubated with compound for 1 hr followed by CL097 stimulation and measured after 30 mins by Western blot analysis; type: functional, cell-based
In short: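 Gen2.2 cells were pretreated with compound at 1 μM for 1 h, then stimulated with CL097 for 30 min. Lysates were analysed by Western blot for phosphorylation of p105, p38 and JNK1/2.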

[5] = biological target: Cyclin-dependent kinase 10 (Homo sapiens) (UniProt Q15131); assay: Inhibition of CDK10 Lys2 labeling site in human A-375 cells at 5 uM by KiNativ Profiling analysis relative to control; type: cell-based
In short: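 Intact A375 melanoma cells were treated with compound at 5 or 0.5 μM, then lysed. Lysate kinases were labeled with a lysine-reactive ATP or ADP-biotin probe (KiNativ). Inhibition is read as protection of each kinase labeling site from probe labeling.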

[6] = biological target: T1, Mitogen-activated protein kinase kinase kinase 2 (Homo sapiens) (UniProt Q9Y2U5); assay: Inhibition of MAP3K2 Lys1 labeling site harbouring VYLCYDVDTGRELAVKQVQFDPDSPETSKEVNALECEIQLLK in human A-375 cells at 5 uM by KiNativ Profiling analysis relative to control; type: cell-based
T1 sequence (whole entry): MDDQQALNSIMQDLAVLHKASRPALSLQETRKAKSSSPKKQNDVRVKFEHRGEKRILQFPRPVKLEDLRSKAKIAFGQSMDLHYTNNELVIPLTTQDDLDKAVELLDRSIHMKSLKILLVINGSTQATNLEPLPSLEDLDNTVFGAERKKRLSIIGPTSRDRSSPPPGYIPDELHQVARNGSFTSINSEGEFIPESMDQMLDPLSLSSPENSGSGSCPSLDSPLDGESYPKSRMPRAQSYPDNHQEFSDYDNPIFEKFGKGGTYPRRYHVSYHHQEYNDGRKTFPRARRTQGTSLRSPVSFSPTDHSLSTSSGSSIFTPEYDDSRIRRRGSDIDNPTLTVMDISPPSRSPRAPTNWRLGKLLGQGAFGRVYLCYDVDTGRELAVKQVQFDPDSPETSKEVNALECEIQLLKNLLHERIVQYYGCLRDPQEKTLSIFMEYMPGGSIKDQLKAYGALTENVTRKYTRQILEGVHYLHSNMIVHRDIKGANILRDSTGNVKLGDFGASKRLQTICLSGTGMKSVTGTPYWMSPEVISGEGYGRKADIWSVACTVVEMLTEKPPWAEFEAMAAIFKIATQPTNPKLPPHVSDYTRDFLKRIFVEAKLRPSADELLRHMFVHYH

[7] = biological target: Dual specificity mitogen-activated protein kinase kinase 2 (Homo sapiens) (UniProt P36507); assay: Inhibition of MAP2K2 Lys2 labeling site in human A-375 cells at 0.5 uM by KiNativ Profiling analysis relative to control; type: cell-based
[8] = biological target: Dual specificity mitogen-activated protein kinase kinase 2 (Homo sapiens) (UniProt P36507); assay: Inhibition of MAP2K2 Lys1 labeling site in human A-375 cells at 0.5 uM by KiNativ Profiling analysis relative to control; type: cell-based
[9] = biological target: Mitogen-activated protein kinase kinase kinase 1 (Homo sapiens) (UniProt Q13233); assay: Inhibition of MAP3K1 Lys2 labeling site in human A-375 cells at 0.5 uM by KiNativ Profiling analysis relative to control; type: cell-based
[10] = biological target: T2, Mixed lineage kinase domain-like protein (Homo sapiens) (UniProt Q8NB16); assay: Inhibition of MLKL Lys1 labeling site in human A-375 cells at 0.05 uM by KiNativ Profiling analysis relative to control; type: cell-based
T2 sequence (whole entry): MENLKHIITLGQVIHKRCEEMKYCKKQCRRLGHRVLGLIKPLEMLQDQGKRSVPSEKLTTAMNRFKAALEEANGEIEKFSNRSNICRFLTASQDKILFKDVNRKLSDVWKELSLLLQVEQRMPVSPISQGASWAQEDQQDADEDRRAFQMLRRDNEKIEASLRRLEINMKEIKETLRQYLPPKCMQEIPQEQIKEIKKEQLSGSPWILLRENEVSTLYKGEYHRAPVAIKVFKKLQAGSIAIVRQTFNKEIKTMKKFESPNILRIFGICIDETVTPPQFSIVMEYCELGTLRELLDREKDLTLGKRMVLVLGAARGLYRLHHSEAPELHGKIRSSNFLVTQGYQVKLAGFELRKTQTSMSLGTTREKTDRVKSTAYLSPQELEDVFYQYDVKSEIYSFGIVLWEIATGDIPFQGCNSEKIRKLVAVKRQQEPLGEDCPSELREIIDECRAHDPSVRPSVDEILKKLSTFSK

[11] = biological target: T3, Serine/threonine-protein kinase 3 (Homo sapiens) (UniProt Q13188); assay: Inhibition of MST2 Lys1 labeling site in human A-375 cells at 0.05 uM by KiNativ Profiling analysis relative to control; type: cell-based
T3 sequence (whole entry): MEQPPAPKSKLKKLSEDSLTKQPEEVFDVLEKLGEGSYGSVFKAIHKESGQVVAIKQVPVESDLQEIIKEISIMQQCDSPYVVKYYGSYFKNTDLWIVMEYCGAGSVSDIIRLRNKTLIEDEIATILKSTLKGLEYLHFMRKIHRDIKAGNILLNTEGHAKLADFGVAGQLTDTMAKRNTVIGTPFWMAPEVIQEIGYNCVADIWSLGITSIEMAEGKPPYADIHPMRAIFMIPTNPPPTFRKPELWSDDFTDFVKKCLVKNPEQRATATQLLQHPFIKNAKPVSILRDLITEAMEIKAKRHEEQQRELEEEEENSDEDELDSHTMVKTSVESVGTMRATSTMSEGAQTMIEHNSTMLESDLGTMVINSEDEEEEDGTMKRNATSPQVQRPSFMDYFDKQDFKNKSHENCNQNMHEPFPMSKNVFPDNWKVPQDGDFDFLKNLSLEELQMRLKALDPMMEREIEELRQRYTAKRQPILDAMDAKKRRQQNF

[12] = biological target: Serine/threonine-protein kinase WNK1 (Homo sapiens) (UniProt Q9H4A3); assay: Inhibition of Wnk1 ACT labeling site in human A-375 cells at 0.05 uM by KiNativ Profiling analysis relative to control; type: cell-based
Sequence of Serine/threonine-protein kinase WNK1 (Homo sapiens) (Q9H4A3 whole entry, looked up): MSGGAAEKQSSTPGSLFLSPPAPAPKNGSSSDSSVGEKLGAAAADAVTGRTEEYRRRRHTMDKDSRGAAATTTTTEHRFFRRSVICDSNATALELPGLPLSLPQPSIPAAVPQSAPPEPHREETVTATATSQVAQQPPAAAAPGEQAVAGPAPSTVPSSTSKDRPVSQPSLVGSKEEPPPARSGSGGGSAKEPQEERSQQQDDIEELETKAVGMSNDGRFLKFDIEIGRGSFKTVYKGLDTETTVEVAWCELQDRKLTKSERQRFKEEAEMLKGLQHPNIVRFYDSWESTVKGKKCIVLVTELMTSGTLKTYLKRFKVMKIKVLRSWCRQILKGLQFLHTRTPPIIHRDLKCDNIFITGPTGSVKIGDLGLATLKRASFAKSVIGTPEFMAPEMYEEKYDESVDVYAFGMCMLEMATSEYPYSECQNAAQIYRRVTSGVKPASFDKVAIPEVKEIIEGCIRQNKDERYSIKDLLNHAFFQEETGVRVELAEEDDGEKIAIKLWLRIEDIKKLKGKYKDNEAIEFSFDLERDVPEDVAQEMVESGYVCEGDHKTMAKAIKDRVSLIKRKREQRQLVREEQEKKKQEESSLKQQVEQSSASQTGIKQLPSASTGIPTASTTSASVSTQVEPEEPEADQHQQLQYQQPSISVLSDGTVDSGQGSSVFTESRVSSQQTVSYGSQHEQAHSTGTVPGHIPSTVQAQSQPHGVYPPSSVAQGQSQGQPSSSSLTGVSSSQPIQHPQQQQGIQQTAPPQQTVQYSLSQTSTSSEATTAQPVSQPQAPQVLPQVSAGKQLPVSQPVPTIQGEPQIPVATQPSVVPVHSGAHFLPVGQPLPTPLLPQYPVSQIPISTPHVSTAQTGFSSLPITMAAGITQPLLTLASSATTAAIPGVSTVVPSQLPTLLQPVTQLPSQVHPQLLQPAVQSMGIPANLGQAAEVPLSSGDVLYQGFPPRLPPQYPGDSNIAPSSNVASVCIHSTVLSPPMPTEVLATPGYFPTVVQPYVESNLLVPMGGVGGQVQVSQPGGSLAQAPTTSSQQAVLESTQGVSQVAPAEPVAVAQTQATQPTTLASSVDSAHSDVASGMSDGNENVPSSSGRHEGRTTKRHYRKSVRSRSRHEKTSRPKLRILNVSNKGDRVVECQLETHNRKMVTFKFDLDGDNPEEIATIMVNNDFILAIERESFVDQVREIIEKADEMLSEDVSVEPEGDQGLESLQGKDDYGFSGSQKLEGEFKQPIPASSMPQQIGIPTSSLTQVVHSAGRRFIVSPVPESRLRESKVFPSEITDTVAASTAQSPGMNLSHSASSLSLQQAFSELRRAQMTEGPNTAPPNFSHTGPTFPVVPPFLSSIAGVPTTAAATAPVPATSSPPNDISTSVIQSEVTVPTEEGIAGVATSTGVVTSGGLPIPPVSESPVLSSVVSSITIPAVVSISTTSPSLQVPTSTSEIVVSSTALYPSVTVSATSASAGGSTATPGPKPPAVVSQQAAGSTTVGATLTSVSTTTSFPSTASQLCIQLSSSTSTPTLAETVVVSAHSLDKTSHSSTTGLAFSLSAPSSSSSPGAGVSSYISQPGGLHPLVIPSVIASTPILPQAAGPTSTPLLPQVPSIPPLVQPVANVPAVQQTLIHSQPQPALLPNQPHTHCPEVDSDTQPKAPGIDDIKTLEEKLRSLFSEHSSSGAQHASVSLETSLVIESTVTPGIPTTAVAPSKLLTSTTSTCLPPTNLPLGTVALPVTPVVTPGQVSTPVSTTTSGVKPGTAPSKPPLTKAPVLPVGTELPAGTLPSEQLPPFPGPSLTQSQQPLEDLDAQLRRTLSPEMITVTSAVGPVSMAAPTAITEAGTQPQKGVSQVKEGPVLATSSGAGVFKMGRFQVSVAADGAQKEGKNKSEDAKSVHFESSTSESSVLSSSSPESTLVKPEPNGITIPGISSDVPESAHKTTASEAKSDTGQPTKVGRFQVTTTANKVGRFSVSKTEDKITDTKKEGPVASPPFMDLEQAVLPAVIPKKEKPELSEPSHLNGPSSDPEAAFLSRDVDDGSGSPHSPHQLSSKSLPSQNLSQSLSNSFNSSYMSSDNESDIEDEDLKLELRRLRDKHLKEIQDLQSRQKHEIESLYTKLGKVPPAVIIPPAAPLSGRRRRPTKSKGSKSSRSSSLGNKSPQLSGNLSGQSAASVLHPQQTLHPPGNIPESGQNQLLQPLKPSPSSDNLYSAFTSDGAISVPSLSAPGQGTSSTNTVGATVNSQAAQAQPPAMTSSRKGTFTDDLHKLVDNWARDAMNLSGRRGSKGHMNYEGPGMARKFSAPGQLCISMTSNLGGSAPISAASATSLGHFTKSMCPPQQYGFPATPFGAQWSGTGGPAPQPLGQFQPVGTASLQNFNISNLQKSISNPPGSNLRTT

Sequence of Dual specificity mitogen-activated protein kinase kinase 2 (Homo sapiens) (P36507 whole entry): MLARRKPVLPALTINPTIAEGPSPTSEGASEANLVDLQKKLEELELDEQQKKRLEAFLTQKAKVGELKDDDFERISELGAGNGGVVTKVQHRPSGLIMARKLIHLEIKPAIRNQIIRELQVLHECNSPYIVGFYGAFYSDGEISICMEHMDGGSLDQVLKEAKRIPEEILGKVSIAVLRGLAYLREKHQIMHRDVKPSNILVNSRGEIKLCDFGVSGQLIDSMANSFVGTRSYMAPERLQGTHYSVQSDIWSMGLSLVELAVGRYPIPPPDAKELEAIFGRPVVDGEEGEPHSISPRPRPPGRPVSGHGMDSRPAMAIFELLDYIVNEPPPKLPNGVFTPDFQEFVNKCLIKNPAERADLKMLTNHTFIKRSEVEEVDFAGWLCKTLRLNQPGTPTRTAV
Sequence of Calcium/calmodulin-dependent protein kinase type 1 (Homo sapiens) (Q14012 whole entry, looked up): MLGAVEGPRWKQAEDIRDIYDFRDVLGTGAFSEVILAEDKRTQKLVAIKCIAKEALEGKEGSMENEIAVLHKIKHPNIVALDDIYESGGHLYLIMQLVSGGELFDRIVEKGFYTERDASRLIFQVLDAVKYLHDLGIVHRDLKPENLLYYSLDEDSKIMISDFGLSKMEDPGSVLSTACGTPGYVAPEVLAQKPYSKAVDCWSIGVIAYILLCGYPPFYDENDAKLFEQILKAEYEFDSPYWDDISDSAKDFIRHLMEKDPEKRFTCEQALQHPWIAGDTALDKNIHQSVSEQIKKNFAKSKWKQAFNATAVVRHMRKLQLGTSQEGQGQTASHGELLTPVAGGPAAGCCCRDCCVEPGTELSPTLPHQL
Sequence of Cyclin-dependent kinase 10 (Homo sapiens) (Q15131 whole entry): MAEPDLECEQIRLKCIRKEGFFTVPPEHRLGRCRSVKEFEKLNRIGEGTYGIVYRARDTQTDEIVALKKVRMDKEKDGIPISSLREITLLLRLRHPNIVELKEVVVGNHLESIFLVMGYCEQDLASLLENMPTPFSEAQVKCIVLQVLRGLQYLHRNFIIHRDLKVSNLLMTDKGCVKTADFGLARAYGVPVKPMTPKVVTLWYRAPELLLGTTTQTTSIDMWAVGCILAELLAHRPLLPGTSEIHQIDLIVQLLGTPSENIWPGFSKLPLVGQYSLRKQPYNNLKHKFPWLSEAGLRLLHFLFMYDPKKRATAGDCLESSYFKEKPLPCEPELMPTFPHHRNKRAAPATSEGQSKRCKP
Sequence of Proto-oncogene tyrosine-protein kinase Src (P12931 2-536 limits assumed): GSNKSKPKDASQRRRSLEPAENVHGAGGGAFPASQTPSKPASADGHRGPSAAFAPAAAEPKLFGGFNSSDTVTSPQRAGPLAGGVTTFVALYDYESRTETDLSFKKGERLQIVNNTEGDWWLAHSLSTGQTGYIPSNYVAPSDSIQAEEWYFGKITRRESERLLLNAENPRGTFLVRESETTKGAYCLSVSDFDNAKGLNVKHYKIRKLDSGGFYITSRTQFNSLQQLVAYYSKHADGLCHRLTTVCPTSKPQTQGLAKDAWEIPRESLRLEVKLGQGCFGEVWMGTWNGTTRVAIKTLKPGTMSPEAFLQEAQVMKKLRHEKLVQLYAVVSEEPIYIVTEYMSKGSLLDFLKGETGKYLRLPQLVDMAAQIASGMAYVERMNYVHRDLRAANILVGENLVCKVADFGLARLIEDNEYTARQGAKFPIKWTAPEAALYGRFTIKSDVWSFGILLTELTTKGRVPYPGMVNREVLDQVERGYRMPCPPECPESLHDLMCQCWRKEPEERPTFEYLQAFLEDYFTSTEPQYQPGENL

Compound | inhibition [1] [%] | inhibition [2] [%] | inhibition [3] [%] | inhibition [4] | inhibition [5] [%] | inhibition [6] [%] | inhibition [7] [%] | inhibition [8] [%] | inhibition [9] [%] | inhibition [10] [%] | inhibition [11] [%] | inhibition [12] [%]
CNc1cc(Oc2cc(C(=O)Nc3cc(N4CCN(C)CC4)cc(C(F)(F)F)c3)ccc2C)ncn1 | 8.8 |  |  |  |  |  |  |  |  |  |  | 
CCN1CCN(Cc2ccc(NC(=O)c3ccc(C)c(Oc4ccnc5[nH]ccc45)c3)cc2C(F)(F)F)CC1 |  | > 94 | > 92 | Active | 65.4 | 42.3 | -3.9 | -3.5 | 39.7 | 14.8 | -6.5 | 10.3
CNc1cc(Oc2cc(C(=O)Nc3cc(-n4cnc(C)c4)cc(C(F)(F)F)c3)ccc2C)ncn1 | 5 |  |  | inactive |  |  |  |  |  |  |  | 
CCN1CCN(Cc2ccc(NC(=O)c3ccc(C)c(/C=C/c4cnc5[nH]ccc5c4OC)c3)cc2C(F)(F)F)CC1 |  | 52.7 | > 92 |  | 11.5 | 55.5 | 1.8 | 4.4 | 43.9 | 12.8 | 9.2 | 10.1
